ChEMBL document CHEMBL1143810, “Synthesis and antimalarial evaluation of a series of piperazinyl flavones” (Bioorg Med Chem Lett, 2007)

How the values were obtained:
[1] = system: Plasmodium falciparum; assay: Antiplasmodial activity against Plasmodium falciparum D6; assay type: functional, organism-based
[2] = system: MRC5; assay: Cytotoxicity against MRC5 cells; assay type: cell-based, Homo sapiens; settings: for IC50: Homo sapiens, MRC5
Outline: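 MRC5 cells were cultured for 5 days in the presence of drug, with viability read by colorimetric MTT. IC50 was taken from the concentration–response curve and is the mean of three independent experiments.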

[3] = Selectivity index, ratio of IC50 for MRC5 cells to IC50 for Plasmodium falciparum FcB1; assay type: functional
Outline: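 Ratio of MRC5 IC50 to P. falciparum FcB1 IC50. MRC5 IC50 came from a 5-day drug exposure read by MTT. Parasite IC50 came from [³H]hypoxanthine incorporation in erythrocyte cultures. Both were taken from concentration–response curves as means of three independent experiments.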

[4] = system: Plasmodium falciparum; assay: Antiplasmodial activity against Plasmodium falciparum FcB1; assay type: functional, organism-based
Outline: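 P. falciparum FcB1 (chloroquine-resistant) was kept in continuous culture in human erythrocytes. Growth inhibition was read by [³H]hypoxanthine incorporation. IC50 was taken from the drug concentration–response curve and is the mean of three independent experiments.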

[5] = system: Plasmodium falciparum; assay: Antiplasmodial activity against chloroquine-resistant Plasmodium falciparum K1; assay type: functional, organism-based
Outline: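 Parasites kept in continuous culture on human erythrocytes; growth measured by [3H]hypoxanthine incorporation. IC50 taken from the drug concentration–response curve, mean of three independent experiments.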

[6] = system: Plasmodium falciparum; assay: In vitro antiplasmodial activity against Plasmodium falciparum Thai
[7] = system: Plasmodium yoelii; assay: Antiplasmodial activity as reduced parasitaemia against Plasmodium yoelii N67 infected Swiss mice (Mus musculus) at 10 mg/kg peroral dose; assay type: functional; settings: route oral
Outline: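 4-day suppressive test in P. yoelii nigeriensis N67-infected mice, five per group. Dosing oral, once daily from day 0, 0.5 ml/mouse. Untreated group received vehicle only. Parasitemia read on day 4 from Diff Quick-stained blood smears. Percent inhibition calculated against untreated mice. Deaths counted at day 14.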

[8] = system: Plasmodium yoelii; assay: Antiplasmodial activity as reduced parasitaemia against Plasmodium yoelii N67 infected Swiss mice (Mus musculus) at 50 mg/kg peroral dose; assay type: functional; settings: route oral
Outline: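 Peters 4-day suppressive test in mice infected with P. yoelii nigeriensis N67. Compound was given orally (0.5 ml) daily from day 0, at 10 or 50 mg/kg as per line. Groups had five mice, with a vehicle-only untreated group. Day-4 parasitemia was counted on Diff Quick-stained blood smears. % inhibition was calculated against untreated mice.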

Structure (SMILES)	IC50 [1] [µM]	IC50 [4] [nM]	IC50 [2] [µM]	Ratio IC50 [3]	further results
COc1ccc(-c2cc(=O)c3c(O)cc(OCC(=O)N4CCN(Cc5ccc(OC)c(OC)c5OC)CC4)cc3o2)cc1OCC(=O)N1CCN(Cc2ccc(OC)c(OC)c2OC)CC1	0.18		1		
COc1ccc(-c2cc(=O)c3c(O)cc(OCC(=O)N4CCN(Cc5ccc(OC)c(OC)c5OC)CC4)cc3o2)cc1O	5.3				
CCOC(=O)COc1cc(-c2cc(=O)c3c(O)cc(OCCN4CCN(Cc5ccc(OC)c(OC)c5OC)CC4)cc3o2)ccc1OC		4300	18	4.2	
CCOC(=O)COc1cc(-c2cc(=O)c3c(O)cc(OCC(=O)N4CCN(C(=O)OC(C)(C)C)CC4)cc3o2)ccc1OC		1800	3.8	2.1	
CCOC(=O)COc1cc(-c2cc(=O)c3c(O)cc(OCC(=O)N4CCN(Cc5ccc(OCc6ccccc6)c(OC)c5OC)CC4)cc3o2)ccc1OC		2800	10	3.6	
CCOC(=O)COc1cc(-c2cc(=O)c3c(O)cc(OCC(=O)N4CCN(Cc5ccc(O)c(OC)c5OC)CC4)cc3o2)ccc1OC		600	10	16.7	IC50 [5]: 400 nM; IC50 [6]: 1200 nM
CCOC(=O)COc1cc(-c2cc(=O)c3c(O)cc(OCC(=O)N4CCN(C)CC4)cc3o2)ccc1OC		26000			
COc1ccc(CN2CCN(C(=O)COc3ccc4c(=O)cc(-c5cc(C(C)(C)C)c(O)c(C(C)(C)C)c5)oc4c3)CC2)c(OC)c1OC		1200	> 150	>125	IC50 [5]: 400 nM; inhibition in vivo at 10 mg/kg [7]: 24.1%; inhibition in vivo at 50 mg/kg [8]: 38.5%; IC50 [6]: 900 nM
COc1ccc(CN2CCN(C(=O)COc3ccc4c(=O)cc(-c5ccccc5)oc4c3)CC2)c(OC)c1OC		13000			
COc1ccc(CN2CCN(C(=O)COc3cc(O)c4c(=O)cc(-c5ccccc5)oc4c3)CC2)c(OC)c1OC		14000			
CCOC(=O)COc1cc(-c2cc(=O)c3c(O)cc(OCC(=O)N4CCN(Cc5ccc(OC)c(OC)c5OC)CC4)cc3o2)ccc1OC	0.5	1000	> 70	>140	IC50 [5]: 13000 nM; inhibition in vivo at 10 mg/kg [7]: 27.1%; inhibition in vivo at 50 mg/kg [8]: 43.1%; IC50 [6]: 13000 nM
COc1ccc(-c2cc(=O)c3c(O)cc(OCC(=O)N4CCN(Cc5ccc(OC)c(OC)c5OC)CC4)cc3o2)cc1OC1CCCC1		2800	> 150	>53	
CCOC(=O)COc1cc(-c2cc(=O)c3c(O)cc(OCC(=O)N4CC[N+]([O-])(Cc5ccc(OC)c(OC)c5OC)CC4)cc3o2)ccc1OC		19000			
COc1ccc(-c2cc(=O)c3c(O)cc(OCC(=O)N4CCN(Cc5ccc(OC)c(OC)c5OC)CC4)cc3o2)cc1OCC(=O)OC(C)(C)C		1700	> 140	>82	IC50 [5]: 1400 nM; IC50 [6]: 1500 nM
CCCCCCOc1cc(-c2cc(=O)c3c(O)cc(OCC(=O)N4CCN(Cc5ccc(OC)c(OC)c5OC)CC4)cc3o2)ccc1OC		3900			
CCN(CC)CCCC(C)Nc1ccnc2cc(Cl)ccc12 (stereo unspecified) [CHLOROQUINE]					Activity ([2]; human, mrc5): Active

Second part, led by results:

IC50 [1] [µM]	IC50 [4] [nM]	Structure (SMILES)	IC50 [2] [µM]	Ratio IC50 [3]	further results
2.4		CCOC(=O)COc1cc(-c2cc(=O)c3c(O)cc(OCC(=O)N4CCN(Cc5cccc(OC)c5OC)CC4)cc3o2)ccc1OC			
5.4		CCOC(=O)COc1cc(OCC(=O)N2CCN(Cc3ccc(OC)c(OC)c3OC)CC2)c2c(=O)cc(-c3ccc(OC)c(OCC(=O)OCC)c3)oc2c1			
9.5		CCOC(=O)COc1cc(-c2cc(=O)c3c(O)cc(OCC(=O)N4CCN(Cc5ccccc5)CC4)cc3o2)ccc1OC			
6		CCOC(=O)COc1cc(-c2cc(=O)c3c(O)cc(OCC(=O)N4CCN(Cc5ccc(Cl)cc5)CC4)cc3o2)ccc1OC			
	8900	CCOC(=O)COc1cc(-c2cc(=O)c3c(O)cc(OCC(=O)N4CCN(Cc5ccc(OC)cc5)CC4)cc3o2)ccc1OC			
	1700	CCOC(=O)COc1cc(-c2cc(=O)c3c(O)cc(OCC(=O)N4CCN(Cc5ccc(OC)cc5OC)CC4)cc3o2)ccc1OC	5.6	3.3	
	1900	CCOC(=O)COc1cc(-c2cc(=O)c3c(O)cc(OCC(=O)N4CCN(Cc5c(OC)cc(OC)cc5OC)CC4)cc3o2)ccc1OC	9.5	5	
4		CCOC(=O)COc1cc(-c2cc(=O)c3c(O)cc(OCC(=O)N4CCN(Cc5cc(OC)c(OC)c(OC)c5)CC4)cc3o2)ccc1OC			
6.2		CCOC(=O)COc1cc(O)c2c(=O)cc(-c3ccc(OC)c(OCC(=O)N4CCN(Cc5ccc(OC)c(OC)c5OC)CC4)c3)oc2c1			
4.7		CCOC(=O)COc1cc(-c2cc(=O)c3c(O)cc(OCC(=O)N4CCN(Cc5ccc(OC)c(OC)c5)CC4)cc3o2)ccc1OC			
	41000	CCOC(=O)COc1cc(-c2cc(=O)c3c(O)cc(OCC(=O)N4CC[N+](C)(Cc5ccc(OC)c(OC)c5OC)CC4)cc3o2)ccc1OC			
